Data set [1] relates to Rattus norvegicus. Put plainly: Inhibition against adjuvant-induced paw edema at a dose of 25 mg/kg in male Sprague-Dawley rats. The data set is classed as functional. The essentials: (§1)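 Male Sprague-Dawley rats (180–200 g), left hindpaw injected intradermally with 0.1 mL Freund's complete adjuvant. Compound or vehicle given by gastric gavage just before FCA (day 0) and at 24 and 48 h. Paw volume read by plethysmometer before FCA and on day 3. Edema is the day 0 to day 3 volume difference, averaged per group.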

In data set [2] the test system is Mus musculus. The experiment in a line: Inhibition against writhing induced by Phenylbenzoquinone in male swiss albino mice at 25 mg/kg. The data set is classed as functional. A digest of the protocol: (§2)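 Mice in groups of 10, fasted overnight, dosed by gastric gavage with compound or vehicle (0.5% Tween 80 in distilled water). PBQ given ip 1 h later (0.15 mL of 0.02% per 10 g body weight). Writhes counted per mouse over the following 15 min. […] Benzylamine salts dosed as free acid.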
A general note: Writhing tests count abdominal constrictions after an irritant is injected.

Data set [3] in a line: Inhibitory activity against prostaglandin biosynthesis in stimulated chondrocyte cell culture. The data set is classed as functional.
The species entered for data set [4] is Mus musculus. The experiment in a line: Inhibition against writhing induced by Phenylbenzoquinone in male swiss albino mice. The data set is classed as functional. The essentials: as §2
Data set [5] can be described thus: Partition coefficient (logP). The note with it: octanol/water. The data set is classed as physicochemical. The essentials: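 Calculated by computer program, not measured experimentally.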
Data set [6] has as its system Mus musculus. The experiment in a line: Inhibition against writhing induced by Phenylbenzoquinone in male swiss albino mice; at 25 mg/kg. The format is functional. The essentials:
as §2

In data set [7] the test system is Mus musculus. The experiment in a line: Inhibition against writhing induced by Phenylbenzoquinone in male swiss albino mice at 10 mg/kg. The data set is classed as functional. A digest of the protocol:
as §2

In data set [8] the test system is Rattus norvegicus. The experiment in a line: Inhibition against adjuvant-induced paw edema at a dose of 25 mg/kg in Male Sprague-Dawley rats. The format is functional. The essentials:
as §1

Data set [9] concerns Mus musculus. The experiment in a line: Inhibition against writhing induced by Phenylbenzoquinone in male swiss albino mice at 200 mg/kg. The format is functional. The essentials: as §2

Bounds are passed on as bounds.

What is called inhibition in vivo is the drop in the measured response relative to a control, in per cent. In the case of `CCC1(CC(=O)O)CC[C@@H](Cc2ccccc2)c2c1[nH]c1ccccc21` (stereo not given in full), the inhibition in vivo at 25 mg/kg in the data set with Rattus norvegicus [1] came out at 42%; in the data set with Mus musculus [2], 4%.
For orientation: IC50 means the concentration that gives 50% inhibition. Higher therefore signals lower potency. For the compound `C=CC[C@@H]1COC(CC)(CC(=O)O)c2[nH]c3ccccc3c21` (stereo not given in full), the IC50 in data set [3] is above 10000 nM. The figures for the inhibition in vivo at 25 mg/kg with Rattus norvegicus [1] and in the data set with Mus musculus [2] were 30% and 25%, respectively.
Broadly, the ED50 is the midpoint of the dose-response relation. A lower ED50 goes with an effect at a small dose. Broadly, the logP is the decadic logarithm of the partition coefficient of the neutral form, usually between octanol and water. A low value points to lower lipophilicity. `C=CC[C@H]1CCC(CC)(CC(=O)O)c2[nH]c3c(CC)cccc3c21` (stereo not given in full): in the data set listed under Mus musculus [4], the ED50 was found to be 10.6 mg/kg. Further, the logP in data set [5] came out at 6.3. Further, the IC50 in data set [3] was 15 nM. Also, the inhibition in vivo at 25 mg/kg in the data set with Rattus norvegicus [1] turned out to be 44%.
As for `CCc1cccc2c3c([nH]c12)C(CC)(CC(=O)O)CCC3` (stereo not given), the logP in data set [5] came out at 5.3. Moreover, inhibition in data set [3] was half-maximal at 20 nM (IC50).
For `CCc1cccc2c3c([nH]c12)C(CC)(CC(=O)O)CC[C@@H]3c1ccccc1` (stereo not given in full), the results for the inhibition in vivo at 25 mg/kg in the data set with Rattus norvegicus [1] and in the data set on Mus musculus [2] were 12% and 17%, respectively.
In the data set listed under Mus musculus [4], `COc1ccc2c(c1)c(CC(=O)O)c(C)n2C(=O)c1ccc(Cl)cc1` [INDOMETHACIN] had an ED50 of 1.5 mg/kg. In data set [3], it took 11 nM to reach half-maximal inhibition (IC50).
Compound `CCc1cccc2c3c([nH]c12)C(CC)(CC(=O)O)CC[C@@H]3Cc1ccccc1` (stereo not given in full) returned an ED50 in the data set filed under Mus musculus [4] of 22.3 mg/kg. Also, in [5], the logP was determined as 7.4. In the data set on Rattus norvegicus [1], the inhibition in vivo at 25 mg/kg amounted to 38%.
As for `CCC1(CC(=O)O)OC[C@H](CCc2ccccc2)c2c1[nH]c1ccccc21` (stereo not given in full), the inhibition in vivo at 25 mg/kg in the data set with Mus musculus [6] and with Rattus norvegicus [1] was 0% in each case.
Regarding `C=C[C@@H]1CCC(CC)(CC(=O)O)c2[nH]c3c(CC)cccc3c21` (stereo not given in full), the inhibition in vivo at 25 mg/kg in the data set with Rattus norvegicus [1] stood at 62%; with Mus musculus [2], 0%.
For `CCC1(CC(=O)O)OC[C@@H](Cc2ccccc2)c2c1[nH]c1c(C)cccc21` (stereo not given in full) the same measures were 40% and 11%.
Compound `CCC1(CC(=O)O)CC[C@H](Cc2ccccc2)c2c1[nH]c1c(C)cccc21` (stereo not given in full) returned an ED50 in the data set filed under Mus musculus [4] of 3.4 mg/kg. In addition, in data set [5], the logP came to 6.9. Also, the inhibition in vivo at 25 mg/kg with Rattus norvegicus [1] was found to be 43%.
Regarding `CCc1cccc2c3c([nH]c12)C(CC)(CC(=O)O)CC[C@@H]3CC1CC1` (stereo not given in full), the inhibition in vivo at 25 mg/kg was determined as 19% in the data set on Rattus norvegicus [1] and 0% in the data set with Mus musculus [2].
As for `CCC1(CC(=O)O)OC[C@@H](CCc2ccccc2)c2c1[nH]c1ccccc21` (stereo not given in full), the inhibition in vivo at 25 mg/kg was determined as 0% with Mus musculus [6] and 20% in the data set on Rattus norvegicus [1].
In data set [5], `CCc1cccc2c3c([nH]c12)C(CC)(CC(=O)O)OC[C@@H]3Cc1ccccc1` (stereo not given in full) had a logP of 5.6. In the data set with Rattus norvegicus [1], the inhibition in vivo at 25 mg/kg came to 15%.
`CCC1(CC(=O)O)CC[C@@H](Cc2ccccc2)c2c1[nH]c1c(C)cccc21` (stereo not given in full): the inhibition in vivo at 10 mg/kg with Mus musculus [7] stood at 5%. Further, the inhibition in vivo at 25 mg/kg in the data set with Rattus norvegicus [1] was determined as 24%.
Regarding `C=CC[C@H]1COC(CC)(CC(=O)O)c2[nH]c3c(C)cccc3c21` (stereo not given in full), the logP in [5] stood at 4. The compound further yielded an IC50 in data set [3] of 200 nM. Besides, the results for the inhibition in vivo at 25 mg/kg with Rattus norvegicus [1] and in the data set on Mus musculus [2] were 54% and 10%, respectively.
`C=CC[C@@H]1COC(CC)(CC(=O)O)c2[nH]c3c(C)cccc3c21` (stereo not given in full) yielded an IC50 in data set [3] above 10000 nM. Besides, the inhibition in vivo at 25 mg/kg was found to be 31% with Rattus norvegicus [1] and 15% in the data set on Mus musculus [2].
As for `CCC1(CC(=O)O)OC[C@H](Cc2ccccc2)c2c1[nH]c1c(C)cccc21` (stereo not given in full), in the data set listed under Mus musculus [4], the ED50 is 4.7 mg/kg. The logP in data set [5] was 5. Besides, the inhibition in vivo at 25 mg/kg in the data set with Rattus norvegicus [1] stood at 47%.
The compound `C=CC[C@H]1CC[C@](CC)(CC(=O)O)c2[nH]c3c(CC)cccc3c21` returned an IC50 in [3] of 4000 nM. In addition, the inhibition in vivo at 25 mg/kg was 0% in the data set with Rattus norvegicus [1] and 5% with Mus musculus [2].
For `C=CC[C@H]1CCC(CC)(CC(=O)O)c2[nH]c3ccccc3c21` (stereo not given in full), the 50% effect level in the data set listed under Mus musculus [4] (ED50) was put at a dose of 19.6 mg/kg. For the same compound, the logP in data set [5] was determined as 5.2. Also, half-maximal inhibition in data set [3] (IC50) was put at 50 nM.
Compound `CCC1(CC(=O)O)OC[C@H](Cc2ccccc2)c2c1[nH]c1ccccc21` (single isomer, unassigned) [DEXPEMEDOLAC] had an ED50 in the data set filed under Mus musculus [4] of 2 mg/kg. The same compound showed a logP in [5] of 4.4. Moreover, it took 23 nM to reach half-maximal inhibition in data set [3] (IC50). The inhibition in vivo at 25 mg/kg with Rattus norvegicus [1] was 37%.
With `CCC[C@H]1CCC(CC)(CC(=O)O)c2[nH]c3c(CC)cccc3c21` (stereo not given in full), in the data set on Mus musculus [2], 25 mg/kg produced 15% inhibition in vivo.
`CCc1cccc2c3c([nH]c12)C(CC)(CC(=O)O)CC[C@H]3Cc1ccccc1` (stereo not given in full): the values for the inhibition in vivo at 25 mg/kg in the data set on Rattus norvegicus [1] and in the data set with Mus musculus [2] were 6% and 15%, respectively.
With `CCc1cccc2c3c([nH]c12)C(CC)(CC(=O)O)OCC3` (stereo not given) [ETODOLAC], the IC50 in data set [3] was 23 nM.
On to `C=CCC[C@H]1CCC(CC)(CC(=O)O)c2[nH]c3c(CC)cccc3c21` (stereo not given in full), for which the results for the inhibition in vivo at 25 mg/kg with Rattus norvegicus [1] and in the data set on Mus musculus [2] were 43% and 2%, respectively.
`C=CC[C@H]1CCC(CC)(CC(=O)O)c2[nH]c3c(C)cccc3c21` (stereo not given in full) gave an ED50 in the data set listed under Mus musculus [4] of 8.3 mg/kg. This compound came in with a logP in data set [5] of 5.8. Also, half-maximal inhibition in data set [3] (IC50) was put at 50 nM.
On to `C=CC[C@H]1CCC(CC)(CC(=O)O)c2[nH]c3c(CCC)cccc3c21` (stereo not given in full), for which the ED50 in the data set listed under Mus musculus [4] was determined as 28.7 mg/kg. The logP in data set [5] was 6.9. Besides, the inhibition in vivo at 25 mg/kg in the data set with Rattus norvegicus [1] came out at 39%.
Consider `C=CCC[C@@H]1CCC(CC)(CC(=O)O)c2[nH]c3c(CC)cccc3c21` (stereo not given in full), for which the inhibition in vivo at 25 mg/kg in the data set with Rattus norvegicus [1] was 16%; in the data set on Mus musculus [2], 0%.
In [5], `C=CC[C@H]1COC(CC)(CC(=O)O)c2[nH]c3ccccc3c21` (stereo not given in full) returned a logP of 3.3. For the same compound, the values for the inhibition in vivo at 25 mg/kg in the data set with Rattus norvegicus [8] and with Mus musculus [2] were 46% and 21%, respectively. Further, in data set [3], the IC50 was 120 nM.
In data set [3], `C=CC[C@H]1CC[C@@](CC)(CC(=O)O)c2[nH]c3c(CC)cccc3c21` came in with an IC50 of 15 nM. In addition, the figures for the inhibition in vivo at 25 mg/kg in the data set with Rattus norvegicus [1] and in the data set on Mus musculus [2] were 54% and 94%, respectively.
Take `C=CC[C@H]1COC(CC)(CC(=O)O)c2[nH]c3c(CCC)cccc3c21` (stereo not given in full): it took a dose of 9.5 mg/kg to reach the 50% effect level in the data set filed under Mus musculus [4] (ED50). In the data set with Rattus norvegicus [1], the inhibition in vivo at 25 mg/kg was found to be 32%.
As for `C=C[C@H]1CCC(CC)(CC(=O)O)c2[nH]c3c(CC)cccc3c21` (stereo not given in full), the figures for the inhibition in vivo at 25 mg/kg in the data set with Rattus norvegicus [1] and with Mus musculus [2] were 30% and 21%, respectively.
`C=CC[C@@H]1CCC(CC)(CC(=O)O)c2[nH]c3c(CC)cccc3c21` (stereo not given in full) displayed an inhibition in vivo at 200 mg/kg with Mus musculus [9] of 23%. The inhibition in vivo at 25 mg/kg with Rattus norvegicus [1] came to 35%.
`C=CC[C@H]1COC(CC)(CC(=O)O)c2[nH]c3c(CC)cccc3c21` (stereo not given in full) had an ED50 in the data set filed under Mus musculus [4] of 6.2 mg/kg. This compound displayed a logP in data set [5] of 4.5. Further, the IC50 in data set [3] was determined as 300 nM.
The compound `CCC1(CC(=O)O)CC[C@H](Cc2ccccc2)c2c1[nH]c1ccccc21` (stereo not given in full) returned an ED50 in the data set filed under Mus musculus [4] of 1.2 mg/kg. For the same compound, the logP in [5] was determined as 6.2. Besides, the half-inhibitory concentration (IC50) in data set [3] was 11 nM. The inhibition in vivo at 25 mg/kg with Rattus norvegicus [1] amounted to 49%.
For the compound `C=CC[C@@H]1COC(CC)(CC(=O)O)c2[nH]c3c(CCC)cccc3c21` (stereo not given in full), the inhibition in vivo at 25 mg/kg in the data set on Rattus norvegicus [1] is 36%; in the data set with Mus musculus [2] it was 2%.
Turning to `C=CC[C@@H]1COC(CC)(CC(=O)O)c2[nH]c3c(CC)cccc3c21` (stereo not given in full), the inhibition in vivo at 25 mg/kg with Rattus norvegicus [1] was found to be 55%; with Mus musculus [2], 33%.
Taken in the same sequence, the figures for `CCc1cccc2c3c([nH]c12)C(CC)(CC(=O)O)CC[C@H]3c1ccccc1` (stereo not given in full) were 37% and 28%.

Source of the values: ChEMBL document CHEMBL1124231, “Structure-activity relationships among analogues of pemedolac, cis-1-ethyl-1,3,4,9-tetrahydro-4-(phenylmethyl)pyrano[3,4-b]indo le-1-a cetic acid, a potent analgesic agent” (J Med Chem, 1988).
